Laboratory results as given in ChEMBL document CHEMBL1250461, “Synthesis, binding and bioactivity of gamma-methylene gamma-lactam ecdysone receptor ligands: advantages of QSAR models for flexible receptors” (Bioorg Med Chem, 2010).
Values after ≈ are worked out from the molar mass of the structure shown.

How the values were obtained:
[1] = Binding affinity to Bovicola ovis recombinant ecdysone receptor ligand binding domain after 3 hrs by fluorescence polarization assay
In short: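 B. ovis EcR_DEF/USP_DEF LBD heterodimer, co-expressed from baculovirus and purified by IMAC (2.51 mg/mL final). Competes with 36 nM fluorescein–inokosterone A conjugate in 50 mM sodium phosphate, 100 mM NaCl, pH 7.4 with 0.5 mg/mL BSA and 3% v/v DMSO. Compound range 3 nM–3 mM final. Incubated overnight at 4 °C, then 3 h at room temperature before polarisation (mP) read. Triplicate; IC50 from mean.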

[2] = Toxicity in Bovicola ovis assessed as mortality after 9 days; conditions: 216 h
Ecdysone receptor = biological target: T1, Ecdysone receptor (Lucilia cuprina, UniProt O18531); assay: Binding affinity to Lucilia cuprina recombinant ecdysone receptor ligand binding domain after 3 hrs by fluorescence polarization assay
T1 sequence (O18531 whole entry): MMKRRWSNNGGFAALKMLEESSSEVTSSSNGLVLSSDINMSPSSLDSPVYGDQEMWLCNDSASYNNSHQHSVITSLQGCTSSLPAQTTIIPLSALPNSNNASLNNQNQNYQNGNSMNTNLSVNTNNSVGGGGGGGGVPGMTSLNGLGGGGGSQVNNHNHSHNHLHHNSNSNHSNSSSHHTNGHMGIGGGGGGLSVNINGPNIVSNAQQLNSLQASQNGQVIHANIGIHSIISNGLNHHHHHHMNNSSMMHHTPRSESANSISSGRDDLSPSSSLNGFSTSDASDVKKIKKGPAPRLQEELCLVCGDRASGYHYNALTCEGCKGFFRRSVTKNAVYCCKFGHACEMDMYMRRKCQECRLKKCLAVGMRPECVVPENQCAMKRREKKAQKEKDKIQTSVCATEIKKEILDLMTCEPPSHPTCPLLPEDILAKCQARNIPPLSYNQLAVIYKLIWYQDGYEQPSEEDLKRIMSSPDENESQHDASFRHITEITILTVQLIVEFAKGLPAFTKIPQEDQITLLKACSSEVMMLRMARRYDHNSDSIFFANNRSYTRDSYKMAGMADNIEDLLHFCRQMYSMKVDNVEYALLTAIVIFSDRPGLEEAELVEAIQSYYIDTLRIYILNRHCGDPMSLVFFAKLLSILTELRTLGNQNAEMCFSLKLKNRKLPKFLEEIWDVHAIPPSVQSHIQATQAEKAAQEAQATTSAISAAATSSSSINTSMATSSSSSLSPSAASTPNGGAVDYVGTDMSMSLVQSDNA
In short: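 L. cuprina EcR_DEF/USP_DEF LBD heterodimer, baculovirus co-expressed and IMAC-purified, used at 1.14 mg/mL. Fluorescence polarisation competition against 36 nM fluorescein–inokosterone A conjugate, with 0.5 mg/mL BSA and 3% v/v DMSO in 50 mM sodium phosphate/100 mM NaCl, pH 7.4. Test range 3 nM–3 mM final. Overnight at 4 °C, then 3 h re-equilibration at room temperature, mP read. Triplicate on one plate; IC50 from mean.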

IC50 [1] | IC50 (Ecdysone receptor) | Structure (SMILES) | LC50 [2]
4 µM | 5.5 µM | C=C1C(CCCC)=C(C#N)C(=O)N1c1cc(Cl)ccc1C(C)(C)C | –
27.5 µM | 48 µM | C=C1C(C)=C(C#N)C(=O)N1c1ccccc1C(F)(F)F | –
46 µM | 33 µM | C=C1C(CCCC)=C(C#N)C(=O)N1c1c(C)cccc1CC | –
27.5 µM | 47 µM | C=C1C(C(C)C)=C(C#N)C(=O)N1c1c(C)cccc1C(C)C | –
30 µM | 175 µM | C=C1C(CC(C)C)=C(C#N)C(=O)N1c1c(C)cc(C)cc1C | –
6 µM | 12.5 µM | C=C1C(CCCC)=C(C#N)C(=O)N1c1cc(Cl)ccc1C | –
2.7 µM | 5.5 µM | C=C1C(CC(C)C)=C(C#N)C(=O)N1c1cc(Cl)c(Cl)cc1Cl | –
11.3 µM | 8.5 µM | C=C1C(C)=C(C#N)C(=O)N1c1cc(Cl)c(C(C)(C)C)cc1Cl | –

Continued, compound first:

Structure (SMILES) | IC50 [1] | IC50 (Ecdysone receptor) | LC50 [2]
C=C1C(c2ccccc2)=C(C#N)C(=O)N1C1CCCCC1 | 7.5 µM | 12.5 µM | 130 µg/mL (≈ 467 µM)
C=C1C(C)=C(C#N)C(=O)N1c1ccc(Cl)c(Cl)c1 | 15 µM | – | 167 µg/mL (≈ 598 µM)
C=C1C(CC(C)C)=C(C#N)C(=O)N1c1cc(Cl)cc(Cl)c1 | 5.5 µM | – | 119 µg/mL (≈ 370 µM)
C=C1C(CC)=C(C#N)C(=O)N1c1cc(Cl)ccc1C(C)(C)C | 15 µM | 11 µM | 190 µg/mL (≈ 604 µM)
C=C1C(C)=C(C#N)C(=O)N1c1cc(C(C)(C)C)ccc1C(C)(C)C | 5 µM | 6.5 µM | –
C=C1C(C)=C(C#N)C(=O)N1c1c(C(C)C)cccc1C(C)C | 20.8 µM | 23.5 µM | –
C=C1C(CC(C)C)=C(C#N)C(=O)N1c1cc(C(F)(F)F)cc(C(F)(F)F)c1 | 6.3 µM | – | 26 µg/mL (≈ 67 µM)
C=C1C(C)=C(C(=O)Nc2cccc(Cl)c2)C(=O)N1c1cccc(Cl)c1 | 12.5 µM | 250 µM | –
C=C1C(CCC)=C(C#N)C(=O)N1c1cc(Cl)ccc1Cl | 8.5 µM | – | 66 µg/mL (≈ 215 µM)
C=C1C(C)=C(C(=O)c2ccccc2)C(=O)N1c1cccc(C(F)(F)F)c1 | 12.5 µM | 17.5 µM | –
CC(C)CC[C@@H](O)[C@](C)(O)[C@H]1CC[C@@]2(O)C3=CC(=O)[C@@H]4C[C@@H](O)[C@@H](O)C[C@]4(C)[C@H]3CC[C@]12C [PONASTERONE A] | 1.1 µM | 0.9 µM | –
CC(C)(O)CC[C@@H](O)[C@](C)(O)[C@H]1CC[C@@]2(O)C3=CC(=O)[C@@H]4C[C@@H](O)[C@@H](O)C[C@]4(C)[C@H]3CC[C@]12C [20-HYDROXYECDYSONE] | 24 µM | 5.5 µM | –
C=C1C(CCCC)=C(C#N)C(=O)N1c1cccc(Cl)c1C | 4.3 µM | 8.3 µM | 175 µg/mL (≈ 582 µM)
C=C1C(C)=C(C#N)C(=O)N1N1CCCCC1 | 125 µM | – | 244 µg/mL (≈ 1120 µM)
